PMC5724766 (Bioorganic & medicinal chemistry, 2016)
Blank lines part the entries; values can stand above or below the molecule they belong to.

Assays:
[1] = molecular target: purified human 20S proteasome, tryptic (β2)-like activity (Homo sapiens, UniProt Q99436); experiment: 20S proteasome trypsin-like; type: biochemical
Method in brief: (§1)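 Purified human 20S proteasome (1 nM) in 50 mM Tris-HCl pH 7.5 with 0.03% SDS and 50 μM fluorogenic substrate at 37 °C: Z-LLE-AMC for caspase-like activity, Z-ARR-AMC for trypsin-like activity. Released aminomethylcoumarin read at ex 380/em 460 nm every minute for 30 min. Maximum fluorescence increase per minute gives the specific activity of each sample.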

proteasome = conditions: cited from earlier work; for IC50: read-out: IC50, proteasome inhibition
[2] = molecular target: purified human 20S proteasome, caspase (β1)-like activity (Homo sapiens, UniProt P28072); experiment: 20S proteasome caspase-like; type: biochemical
Method in brief: as §1

IC50 [1]: > 25 µM
Structure (SMILES): Cc1cc(C)c2cc(C3=CCCCC3)c(C)nc2c1 [Compound 7, 3-Cyclohexenyl-2,5,7-trimethylquinoline]

Structure (SMILES): O=C1C(Cl)=C(Nc2ccc(S(=O)(=O)Nc3ccccn3)cc2)C(=O)c2ccccc21 [PI-083]
IC50 (proteasome): ~1 µM

Structure (SMILES): Nc1ccc(O)c2ncccc12 [5-AHQ, 5-amino-8-hydroxyquinoline]
IC50 (proteasome): 0.6 to 5 µM

IC50 [2]: 10.9 µM | inhibition of tryptic-like activity (in words) ([1]; purified human 20S proteasome, Suppl. Fig. S6): not the tryptic-like activity
Structure (SMILES): Cc1nc2ccc(N3CCCCC3)cc2cc1C1=CCCCC1 [Compound 25, 3-Cyclohexenyl-2-methyl-6-piperidinylquinoline]

Structure (SMILES): CCN(CC)CCCC(C)Nc1ccnc2cc(Cl)ccc12 (stereo not drawn) [chloroquine]
proteasome inhibitory activity (in words) (proteasome): millimolar activity
